Laboratory results taken from ChEMBL document CHEMBL1142244, “Cytotoxic constituents from the fruiting branches of Callicarpa americana collected in southern Florida” (J Nat Prod, 2007).
Values after ≈ are worked out from the molar mass of the structure shown.

Columns and labels:
Col2 = assay: (§1) Cytotoxicity against human Col2 cells; type: cell-based; conditions: col2
Lu1 [1] = assay: (§2) Cytotoxicity against human Lu1 cells; type: cell-based; conditions: lu1
MCF7 [2] = assay: (§3) Cytotoxicity against human MCF7 cells; type: cell-based; conditions: mcf7
HUVEC = assay: (§4) Cytotoxicity against human HUVEC cells; type: cell-based; conditions: huvec
TERT-RPE1 = assay: (§5) Cytotoxicity against human TERT-RPE1 cells; type: cell-based; conditions: tert-rpe1
LNCaP [3] = assay: (§6) Cytotoxicity against human LNCaP cells; type: cell-based; conditions: lncap
MCF7 [4] = assay: Cytotoxicity against human MCF7 cells xenografted in NCr nu/nu athymic mouse at 50 mg/kg, ip by hollow fiber assay; type: organism-based; design: dose 50 mg/kg, route intraperitoneal; conditions: in vivo
In short: (§7)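 Female-unspecified NCr nu/nu athymic mice, five to six weeks old. LNCaP, Lu1 and MCF-7 cells were sealed in semi-porous hollow fibres and implanted at intraperitoneal and subcutaneous sites, each mouse carrying all three lines at both sites. Compound was given i.p. at 6.25, 12.5, 25 or 50 mg/kg, with three mice per dose group.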

[5] = as §1; type: cell-based; conditions: Col2 cells, read-out: ED50 (the source's name)
[6] = as §2; type: cell-based; conditions: Lu1 cells, read-out: ED50 (the source's name)
Lu1 [7] = assay: Cytotoxicity against human Lu1 cells xenografted in NCr nu/nu athymic mouse at 50 mg/kg, ip by hollow fiber assay; type: organism-based; design: dose 50 mg/kg, route intraperitoneal; conditions: in vivo; in short: as §7
MCF7 [8] = assay: Cytotoxicity against human MCF7 cells xenografted in NCr nu/nu athymic mouse at 25 mg/kg, ip by hollow fiber assay; type: organism-based; design: dose 25 mg/kg, route intraperitoneal; conditions: in vivo; in short: as §7
MCF7 [9] = assay: Cytotoxicity against human MCF7 cells xenografted in NCr nu/nu athymic mouse at 6.25 mg/kg, ip by hollow fiber assay; type: organism-based; design: dose 6.25 mg/kg, route intraperitoneal; conditions: in vivo; in short: as §7
Lu1 [10] = assay: Cytotoxicity against human Lu1 cells xenografted in NCr nu/nu athymic mouse at 25 mg/kg, ip by hollow fiber assay; type: organism-based; design: dose 25 mg/kg, route intraperitoneal; conditions: in vivo; in short: as §7
MCF7 [11] = assay: Cytotoxicity against human MCF7 cells xenografted in NCr nu/nu athymic mouse at 12.5 mg/kg, ip by hollow fiber assay; type: organism-based; design: dose 12.5 mg/kg, route intraperitoneal; conditions: in vivo; in short: as §7
LNCaP [12] = assay: Cytotoxicity against human LNCaP cells xenografted in NCr nu/nu athymic mouse at 6.25 mg/kg, ip by hollow fiber assay; type: organism-based; design: dose 6.25 mg/kg, route intraperitoneal; conditions: in vivo; in short: as §7
Lu1 [13] = assay: Cytotoxicity against human Lu1 cells xenografted in NCr nu/nu athymic mouse at 12.5 mg/kg, ip by hollow fiber assay; type: organism-based; design: dose 12.5 mg/kg, route intraperitoneal; conditions: in vivo; in short: as §7
[14] = as §4; type: cell-based; conditions: HUVEC cells, read-out: ED50 (the source's name)
Lu1 [15] = assay: Cytotoxicity against human Lu1 cells xenografted in NCr nu/nu athymic mouse at 6.25 mg/kg, ip by hollow fiber assay; type: organism-based; design: dose 6.25 mg/kg, route intraperitoneal; conditions: in vivo; in short: as §7
[16] = as §5; type: cell-based; conditions: TERT-RPE1 cells, read-out: ED50 (the source's name)
LNCaP [17] = assay: Cytotoxicity against human LNCaP cells xenografted in NCr nu/nu athymic mouse at 12.5 mg/kg, ip by hollow fiber assay; type: organism-based; design: dose 12.5 mg/kg, route intraperitoneal; conditions: in vivo; in short: as §7
LNCaP [18] = assay: Cytotoxicity against human LNCaP cells xenografted in NCr nu/nu athymic mouse at 50 mg/kg, ip by hollow fiber assay; type: organism-based; design: dose 50 mg/kg, route intraperitoneal; conditions: in vivo; in short: as §7
LNCaP [19] = assay: Cytotoxicity against human LNCaP cells xenografted in NCr nu/nu athymic mouse at 25 mg/kg, ip by hollow fiber assay; type: organism-based; design: dose 25 mg/kg, route intraperitoneal; conditions: in vivo; in short: as §7
[20] = as §6; type: cell-based; conditions: LNCaP cells, read-out: ED50 (the source's name)
[21] = as §3; type: cell-based; conditions: MCF7 cells, read-out: ED50 (the source's name)

CC1=CCC[C@@H]2[C@@](C)(C[C@H](O)C3=CC(=O)OC3)[C@H](C)CC[C@@]12C
Activity (Col2): Not Active
Activity (Lu1 [1]): Not Active
Activity (MCF7 [2]): Not Active
Activity (HUVEC): Not Active
Activity (TERT-RPE1): Not Active
Activity (LNCaP [3]): Not Active

C=C1[C@@H](O)CC[C@@H]2[C@@](C)(C[C@H](O)C3=CC(=O)OC3)[C@H](C)CC[C@@]12C
Activity (Col2): Not Active
Activity (Lu1 [1]): Not Active
Activity (MCF7 [2]): Not Active
Activity (HUVEC): Not Active
Activity (TERT-RPE1): Not Active
Activity (LNCaP [3]): Not Active

CC1=CCC[C@@H]2[C@@](C)(C[C@H](O)C3=CC(=O)O[C@H]3O)[C@H](C)CC[C@@]12C
Activity (MCF7 [4]): Not Active
CC50 [5]: 2.3 µg/mL (≈ 6.88 µM)
CC50 [6]: 2.4 µg/mL (≈ 7.18 µM)
Activity (Lu1 [7]): Not Active
Activity (MCF7 [8]): Not Active
Activity (MCF7 [9]): Not Active
Activity (Lu1 [10]): Not Active
Activity (MCF7 [11]): Not Active
Activity (LNCaP [12]): Not Active
Activity (Lu1 [13]): Not Active
CC50 [14]: 1.8 µg/mL (≈ 5.38 µM)
Activity (Lu1 [15]): Not Active
CC50 [16]: 1.9 µg/mL (≈ 5.68 µM)
Activity (LNCaP [17]): Not Active
Activity (LNCaP [18]): Not Active
Activity (LNCaP [19]): Not Active
CC50 [20]: 4.1 µg/mL (≈ 12.3 µM)

CC1=CCC[C@@H]2[C@@](C)(/C=C/C3=CC(=O)O[C@H]3O)[C@H](C)CC[C@@]12C
CC50 [6]: 2.6 µg/mL (≈ 8.22 µM)
CC50 [21]: 2.7 µg/mL (≈ 8.53 µM)
CC50 [14]: 1.2 µg/mL (≈ 3.79 µM)
CC50 [20]: 2.5 µg/mL (≈ 7.9 µM)

CC1=C(C=O)C[C@@H]2[C@@](C)(CCC3=CC(=O)OC3O)[C@H](C)CC[C@@]12C (some centres not stated)
CC50 [5]: 9 µg/mL (≈ 27.1 µM)
CC50 [6]: 8.7 µg/mL (≈ 26.2 µM)
CC50 [21]: 3.9 µg/mL (≈ 11.7 µM)
CC50 [14]: 9.8 µg/mL (≈ 29.5 µM)
CC50 [16]: 1.9 µg/mL (≈ 5.72 µM)
CC50 [20]: 4.5 µg/mL (≈ 13.5 µM)

COc1ccc(-c2cc(=O)c3c(O)cc(OC)cc3o2)cc1
Activity (Col2): Not Active
Activity (Lu1 [1]): Not Active
Activity (MCF7 [2]): Not Active
Activity (HUVEC): Not Active
Activity (TERT-RPE1): Not Active
Activity (LNCaP [3]): Not Active

C=C1[C@@H](O)CC[C@@H]2[C@@](C)(CCC3=CC(=O)O[C@H]3O)[C@H](C)CC[C@@]12C
Activity (Col2): Not Active
Activity (Lu1 [1]): Not Active
Activity (MCF7 [2]): Not Active
Activity (HUVEC): Not Active
Activity (TERT-RPE1): Not Active
Activity (LNCaP [3]): Not Active

CO[C@@H]1OC(=O)C=C1[C@@H](O)C[C@@]1(C)[C@H](C)CC[C@@]2(C)C(C)=CCC[C@H]12
Activity (Col2): Not Active
Activity (Lu1 [1]): Not Active
Activity (MCF7 [2]): Not Active
Activity (HUVEC): Not Active
Activity (TERT-RPE1): Not Active
Activity (LNCaP [3]): Not Active

CC1=CCC[C@@H]2[C@@](C)(CCC3=CC(=O)O[C@H]3O)[C@H](C)CC[C@@]12C
CC50 [6]: 3.7 µg/mL (≈ 11.6 µM)
CC50 [21]: 3.5 µg/mL (≈ 11 µM)
CC50 [14]: 4.1 µg/mL (≈ 12.9 µM)
CC50 [20]: 3.3 µg/mL (≈ 10.4 µM)

CC1=CCC[C@@H]2[C@@](C)(C[C@H](O)C3=CCOC3=O)[C@H](C)CC[C@@]12C
CC50 [6]: 2.9 µg/mL (≈ 9.11 µM)
CC50 [21]: 2.8 µg/mL (≈ 8.79 µM)
CC50 [20]: 3.3 µg/mL (≈ 10.4 µM)

CC1(C)C(=O)CC[C@@]2(C)[C@H]1CC[C@@]13C[C@H](CC[C@@H]12)[C@@](O)(CO)C3 [CALLITERPENONE]
Activity (Col2): Not Active
Activity (Lu1 [1]): Not Active
Activity (MCF7 [2]): Not Active
Activity (HUVEC): Not Active
Activity (TERT-RPE1): Not Active
Activity (LNCaP [3]): Not Active

C[C@@H]1CC[C@]2(C(=O)O)CC[C@]3(C)C(=CC[C@@H]4[C@@]5(C)C[C@@H](O)[C@@H](O)C(C)(C)[C@@H]5CC[C@]43C)[C@@H]2[C@]1(C)O [EUSCAPHIC ACID]
Activity (Col2): Not Active
Activity (Lu1 [1]): Not Active
Activity (MCF7 [2]): Not Active
Activity (HUVEC): Not Active
Activity (TERT-RPE1): Not Active
Activity (LNCaP [3]): Not Active

COc1cc(O)c2c(=O)cc(-c3ccc(O)cc3)oc2c1 [GENKWANIN]
CC50 [5]: > 20 µg/mL
CC50 [6]: > 20 µg/mL
CC50 [14]: > 20 µg/mL
CC50 [16]: 3.9 µg/mL (≈ 13.7 µM)
CC50 [20]: > 20 µg/mL

COc1ccc(-c2cc(=O)c3c(O)c(OC)c(OC)cc3o2)cc1 [SALVIGENIN]
Activity (Col2): Not Active
Activity (Lu1 [1]): Not Active
Activity (MCF7 [2]): Not Active
Activity (HUVEC): Not Active
Activity (TERT-RPE1): Not Active
Activity (LNCaP [3]): Not Active
